NPY1 pot ag – NPY-Y1 receptor potentiators or agonists, primary screen, cell-based. AID 1304, 2008. activation, % at 3.6 µM. NPY-Y1 expressing cells, potentiator/agonist activation. actives 0.37% (n = 220,000). Neuropeptide Y receptor type 1 (Homo sapiens), P25929; in the data active = activation above about 33%, passing the limit was not always enough;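 also: cells stimulated with NPY at EC10 then isoproterenol at EC100; 0% = low agonist plus stimulus and 100% = saturating agonist plus stimulus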
Target sequence (P25929 whole entry, looked up): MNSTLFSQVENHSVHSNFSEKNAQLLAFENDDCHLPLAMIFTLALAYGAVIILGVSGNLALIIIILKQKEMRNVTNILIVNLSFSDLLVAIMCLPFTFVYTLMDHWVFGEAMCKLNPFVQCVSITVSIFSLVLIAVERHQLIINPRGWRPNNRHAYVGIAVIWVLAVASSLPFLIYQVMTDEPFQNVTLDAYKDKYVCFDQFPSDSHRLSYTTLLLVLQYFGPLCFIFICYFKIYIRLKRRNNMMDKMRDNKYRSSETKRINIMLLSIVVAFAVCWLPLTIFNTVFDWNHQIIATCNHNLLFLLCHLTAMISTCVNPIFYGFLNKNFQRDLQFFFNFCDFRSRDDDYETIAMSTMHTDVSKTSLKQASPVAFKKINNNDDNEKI
Wee1 degr inh – Wee1 degradation inhibitors, primary screen, cell-based, HeLa, Wee1K328M-luciferase, luminescence; HeLa Luc-Wee1K328M stability; 100% = proteasome inhibitor MG132 effect; AID 1321, 2008; reporter increase, % at 5 µM; actives 1.2% (n = 220,000);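 active = activation above the mean of all tested compounds plus 3 SD, set per screening run, cut at about 8.8% in these data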;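 also: cells exposed to compound for 20 h before luminescence read; 0% = DMSO alone and 100% = MG132 at 30 µM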
NPY Y1 blocker – NPY-Y1 receptor antagonists, primary screen, cell-based. actives 1% (n = 200,000). AID 1040, 2008. inhibition, % at 3.6 µM. HEK293-CNG Y1 cells, membrane potential fluorescence; NPY at EC95, then isoproterenol;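 active = inhibition above the campaign mean inhibition of all tested compounds plus 3 SD, cut at about 20% in these data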;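 also: 0% = DMSO wells given NPY plus isoproterenol and 100% = isoproterenol alone without NPY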
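Material: HEK293 Y1/CNG channel cell line; also added: NPY (25 nM), isoproterenol (1 µM), Ro 20-1724 (25 µM); doses: one concentration, 3.6 µM, in 0.4% DMSO; schedule: compound incubation 1 h at room temperature, readout 45 min post-stimulation; technique: membrane potential fluorescence; measure: fluorescence ratio normalized to % inhibition between controls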
NPY-Y2 antag – NPY-Y2 receptor antagonists, primary screen, cell-based; Neuropeptide Y receptor type 2 (Homo sapiens), P49146; NPY-Y2 expressing cells, antagonist mode; inhibition, % at 2.7 µM; actives 0.99% (n = 140,000); AID 793, 2007; in the data active = inhibition above about 17%;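 also: 0% = vehicle with agonist challenge and 100% = reference antagonist with challenge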
NPY2 pot ag – NPY-Y2 potentiators or agonists, primary screen, cell-based; Neuropeptide Y receptor type 2 (Homo sapiens), P49146; actives 0.45% (n = 220,000); cells expressing NPY-Y2, potentiator/agonist read-out; activation, % at 3.6 µM; in the data active = activation above about 27%;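 also: cells stimulated with NPY near EC25 plus isoproterenol at EC100; 0% = vehicle plus submaximal agonist and 100% = vehicle plus saturating agonist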
Hsp70 act – Hsp70 transcriptional activators, primary screen, cell-based, HeLa, Hsp70 promoter luciferase, luminescence, 10 µM | actives 0.04% (n = 200,000) | AID 1203, 2008 | activation, % at 10 µM | HeLa Hsp70 promoter luciferase reporter; scaled: vehicle 0, proteasome-inhibitor control 100%;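 active = activation above the mean across all tested compounds plus 3 SD, cutoff set per campaign, cut at about 5.5% in these data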;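 also: 100% = MG132 at 30 µM as the positive control and 0% = DMSO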
NPY-Y2 confirm – NPY-Y2 potentiators or agonists, confirmation, cell-based. shares compounds with NPY2 pot ag. cell-based NPY-Y2 potentiator/agonist assay. activation, % at 3.6 µM. actives 20% (n = 450); in the data active = activation above about 33%
NPY-Y1 counter – NPY-Y1 potentiators or agonists, counter-screen for NPY-Y2 potentiator project, cell-based, fluorescence | shares compounds with NPY2 pot ag | activation, % at 3.6 µM | Y1 HEK293-CNG cells, membrane potential fluorescence | actives 20% (n = 450) | AID 1651, 2009; in the data active = activation above about 45%;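 also: cells stimulated with submaximal NPY then isoproterenol with phosphodiesterase inhibitor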
NPY-Y1 ag 2 – NPY-Y1 direct agonists, selectivity assay for NPY-Y2 potentiator project, cell-based, fluorescence | shares compounds with NPY2 pot ag | HEK293 Y1-CNGC, membrane potential fluorescence, agonism | activation, % at 3.6 µM | actives 37% (n = 450) | AID 1702, 2009;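 active = activation above the mean of DMSO-only control wells plus 3 SD, cut at about 18% in these data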;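 also: cells stimulated with 1 µM isoproterenol plus the PDE inhibitor Ro 20-1724; 0% = isoproterenol with DMSO and no NPY and 100% = 40 nM NPY; Y1 agonists lower the membrane potential dye signal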
CNGC inhibitor – CNGC cAMP sensor activity inhibitors, counter-screen for NPY-Y2 potentiator project, cell-based, HEK293-CNG parental, membrane potential fluorescence; shares compounds with NPY2 pot ag; isoproterenol cAMP; inhibition, % at 3.6 µM; actives 32% (n = 450); AID 1703, 2009;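 active = inhibition above the control-well mean plus 3 SD of those wells, cut at about 22% in these data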;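 also: 0% = DMSO with isoproterenol and 100% = DMSO without isoproterenol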
NPY-Y2 ag 2 – NPY-Y2 direct agonists, counter-screen for NPY-Y2 potentiator project, cell-based, fluorescence; shares compounds with NPY2 pot ag; HEK293 Y2/CNGC cells, membrane potential fluorescence, agonist mode; activation, % at 3.6 µM; actives 56% (n = 450);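 active = activation above the mean of solvent-only control wells plus 3 SD, cut at about 10% in these data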;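 also: cells stimulated by isoproterenol with no NPY added so direct agonism is tested; 0% = DMSO with isoproterenol alone and 100% = NPY at EC100 plus isoproterenol; agonism lowers probe fluorescence through less cAMP and CNG channel opening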
Numbers without * were called inactive; · = no result given. Compounds with a hit are over-represented: about 3% of the library has one in this group of screens.

SMILES	NPY1 pot ag	Wee1 degr inh	NPY Y1 blocker	NPY-Y2 antag	NPY2 pot ag	Hsp70 act	NPY-Y2 confirm	NPY-Y1 counter	NPY-Y1 ag 2	CNGC inhibitor	NPY-Y2 ag 2
O=C(Nc1ccccc1)OC1CCC2CC1CCC2OC(=O)Nc1ccccc1 (stereo not given)	40	1	5	14	31*	0	51*	72*	55*	38*	67*
O=C(COc1ccc2ccccc2c1)Nc1nccs1	0	6	-2	·	17	0	·	·	·	·	·
CCc1cccc(NC(=O)c2cc(OC)c(OC)c(OC)c2)c1	-10	-2	3	·	61*	0	-7	-8	-20	-2	-1
COc1ccc(S(=O)(=O)Nc2ccc(S(=O)(=O)Nc3ccc(F)cc3)cc2)cc1C	30	-5	-7	-5	34*	0	25	37	27*	23*	21*
O=C(N/N=C/c1cc(Br)cs1)c1ccc2c(c1)OCCO2	4	5	·	·	4	·	·	·	·	·	·
COc1ccc(Cl)cc1NC(=O)c1ccco1	-6	-2	1	3	-19	0	·	·	·	·	·
O=C(Nc1ccccc1Cl)c1c(F)c(F)c(F)c(F)c1F	31	-2	-13	2	32*	0	1	15	-3	12	16*
Cc1cc(OCC(=O)NC(C)(C)C)ccc1Cl	5	1	-1	0	-6	0	·	·	·	·	·
COc1cc(C(=O)Nc2ccc3c(c2)C(=O)c2ccccc2C3=O)cc(OC)c1OC	-23	4	3	4	-2	0	·	·	·	·	·
Cc1cc(N)n2ncc(-c3ccc(Cl)cc3)c2n1	48	0	-14	-6	37*	1	32	52*	40*	39*	44*
CCN(CC)S(=O)(=O)c1ccc(/C=C/C(=O)OCC(=O)N(C(C)C)C(C)C)cc1	-2	0	-1	·	47*	0	-1	9	-8	7	6
CCOc1ccccc1CNCCNCC(C)O (stereo not given)	-2	-2	4	·	-8	0	·	·	·	·	·
Fc1nc(F)c(F)c(NCCCNc2c(F)c(F)nc(F)c2F)c1F	34	1	-7	·	28*	0	19	24	25*	23*	32*
CC12CCC(c3c(C(=O)Nc4nccs4)nn(-c4ccccc4)c31)C2(C)C (stereo not given)	-5	-1	-9	3	-3	0	·	·	·	·	·
Cc1oc(-c2cccc(Cl)c2)nc1CN1CCC(C(=O)NCc2ccco2)CC1	-6	-1	6	3	-5	0	·	·	·	·	·
CCC(NC(C)C)C(O)c1ccc(O)c(O)c1 (stereo not given)	61	-2	-4	0	65*	0	53*	51*	67*	53*	41*
N#C/C(=C(/O)c1cccc(F)c1)c1nc2ccccc2s1	11	10*	·	·	103*	·	-2	-14	-15	-9	4
FC(F)(F)c1nc(-c2cccnc2)ncc1-c1nnnn1-c1ccccc1	-23	-3	1	5	-6	0	·	·	·	·	·
COc1ccc(C(=O)Nc2ccc(N3CCN(C(=O)c4ccccc4)CC3)cc2)cc1[N+](=O)[O-]	8	0	-7	·	-9	0	·	·	·	·	·
CCOC(=O)c1c(C)[nH]c(C(=O)COC(=O)c2ccc(O)cc2)c1C	8	-3	·	·	45*	·	-9	-16	-13	-11	-3
Cc1nn(CC(=O)OCC(=O)NC(C)c2ccccc2)c(C)c1[N+](=O)[O-] (stereo not given)	18	1	5	·	92*	0	-8	-1	-7	-1	7
COC(=O)c1nn(-c2ccc(Oc3ccccc3)cc2)c(=O)cc1O	-12	-3	-4	·	1	0	·	·	·	·	·
COc1ccc(NC(=O)C(=S)NC2CCCCC2)cc1	24	5	2	·	31*	0	11	20	15	-12	-8
Cc1ccccc1Nc1c(-c2ccc(N3CCOCC3)cc2)nc2cnccn12	45	7	·	·	39*	·	68*	76*	52*	48*	68*
O=C1C2CC=C(Cl)CC2C(=O)N1CC1OCCc2ccccc21 (stereo not given)	-70	-2	16	11	-31	0	·	·	·	·	·
SMILES	NPY1 pot ag	Wee1 degr inh	NPY Y1 blocker	NPY-Y2 antag	NPY2 pot ag	Hsp70 act	NPY-Y2 confirm	NPY-Y1 counter	NPY-Y1 ag 2	CNGC inhibitor	NPY-Y2 ag 2
O=C(NNc1cccc(Cl)n1)c1ccc(Cl)cc1Cl	12	1	4	-1	-3	0	·	·	·	·	·
CCOC(=O)c1c(C)[nH]c(C(=O)OCC(=O)NC(C)(C)C)c1C	-1	4	-5	·	19	0	·	·	·	·	·
O=[N+]([O-])c1ccccc1/C=C/C=N/n1c(-c2ccccc2F)n[nH]c1=S	-17	-1	·	·	-37	·	·	·	·	·	·
CCN1C/C(=N\S(=O)(=O)/N=C2\CN(CC)C(=O)N2CC)N(CC)C1=O	15	2	·	·	-5	·	·	·	·	·	·
Cc1cc(C)cc(NC(=S)N2CCC(N(C)CC3CCCO3)CC2)c1 (stereo not given)	12	-2	-2	·	31*	0	7	3	-3	5	10
COc1ccc(-n2nnc3c(=O)n(Cc4cc(C)ccc4C)cnc32)cc1	-12	-2	9	3	-9	0	·	·	·	·	·
CCOC(=O)Nc1nnc(-c2cccc(OC)c2)s1	15	-1	2	3	49*	0	8	18	25*	-6	8
CC(C)C(O)(C#CCN1CCCC1)c1ccccc1 (stereo not given)	5	0	4	0	102*	0	-6	-11	-6	-4	1
COc1ccc(CNC(=O)CN(C(=O)Cn2nnc(-c3ccccc3F)n2)c2ccc(C)cc2)cc1	-8	-1	-7	·	1	0	·	·	·	·	·

From PubChem
